Measured values from ChEMBL document CHEMBL3785029, “Synthesis and Characterization of Fatty Acid Conjugates of Niacin and Salicylic Acid” (J Med Chem, 2016).
Activity calls are given as the source filed them. No cut-off for these calls is given here.

How the values were obtained:
[1] = Drug metabolism in Sprague-Dawley rat epididymal fat assessed as salicyluric acid formation at 300 mg/kg, po administered for 14 days followed by 7 day washout cycle measured on day 21; format: ADME, organism-based, Epididymal fat pad; conditions: in vivo
Brain = experiment: Drug metabolism in Sprague-Dawley rat brain assessed as salicylic acid formation at 300 mg/kg, po administered for 7 days measured 4 hrs post dose on day 7; format: ADME, organism-based; conditions: in vivo
Summary of the method: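 Male Sprague Dawley rats, groups of 4, dosed orally at 300 mg/kg once daily for 14 days. Animals killed on days 1, 3, 7 and 14, with plasma, brain, epididymal fat, liver and muscle taken 4 hr after dosing. Parent, salicylic acid and salicyluric acid were measured.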

Plasma [2] = experiment: Drug uptake in Sprague-Dawley rat plasma at 300 mg/kg, po administered for 14 days followed by 7 day washout cycle measured on day 21; format: ADME, organism-based; conditions: in vivo
[3] = AUClast in Sprague-Dawley rat at 100 mg/kg, po administered as single dose measured up to 6 hrs post dose by LC/MS/MS analysis; format: ADME, organism-based; parameters: dose 100 mg/kg, time < 6 hr, route oral; conditions: in vivo
Summary of the method: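 Single oral dose to Sprague Dawley rats; plasma collected at 0.25, 0.5, 1, 2, 4 and 6 hr; analytes in plasma quantified by LC/MS/MS.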

Plasma [4] = experiment: Drug metabolism in Sprague-Dawley rat plasma assessed as nicotinuric acid formation at 300 mg/kg, qd administered through oral gavage for 7 days measured 2 hrs post last dose by LC/MS/MS analysis; format: ADME, organism-based; conditions: in vivo
Liver [5] = experiment: Drug metabolism in Sprague-Dawley rat liver assessed as nicotinuric acid formation at 300 mg/kg, qd administered through oral gavage for 7 days measured 2 hrs post last dose by LC/MS/MS analysis; format: ADME, organism-based; conditions: in vivo
Liver [6] = experiment: Drug metabolism in Sprague-Dawley rat liver assessed as niacin linker metabolite N-(2-aminoethyl)nicotinamide formation at 300 mg/kg, qd administered through oral gavage for 7 days measured 2 hrs post last dose by LC/MS/MS analysis; format: ADME, organism-based; conditions: in vivo
[7] = biological target: T1, Sterol regulatory element-binding protein 2 (Homo sapiens) (UniProt Q12772); experiment: Inhibition of SREBP2 maturation in human HepG2 cells at 25 uM after overnight incubation by immunoblot analysis in the presence of atorvastatin; format: cell-based
T1 sequence (whole entry): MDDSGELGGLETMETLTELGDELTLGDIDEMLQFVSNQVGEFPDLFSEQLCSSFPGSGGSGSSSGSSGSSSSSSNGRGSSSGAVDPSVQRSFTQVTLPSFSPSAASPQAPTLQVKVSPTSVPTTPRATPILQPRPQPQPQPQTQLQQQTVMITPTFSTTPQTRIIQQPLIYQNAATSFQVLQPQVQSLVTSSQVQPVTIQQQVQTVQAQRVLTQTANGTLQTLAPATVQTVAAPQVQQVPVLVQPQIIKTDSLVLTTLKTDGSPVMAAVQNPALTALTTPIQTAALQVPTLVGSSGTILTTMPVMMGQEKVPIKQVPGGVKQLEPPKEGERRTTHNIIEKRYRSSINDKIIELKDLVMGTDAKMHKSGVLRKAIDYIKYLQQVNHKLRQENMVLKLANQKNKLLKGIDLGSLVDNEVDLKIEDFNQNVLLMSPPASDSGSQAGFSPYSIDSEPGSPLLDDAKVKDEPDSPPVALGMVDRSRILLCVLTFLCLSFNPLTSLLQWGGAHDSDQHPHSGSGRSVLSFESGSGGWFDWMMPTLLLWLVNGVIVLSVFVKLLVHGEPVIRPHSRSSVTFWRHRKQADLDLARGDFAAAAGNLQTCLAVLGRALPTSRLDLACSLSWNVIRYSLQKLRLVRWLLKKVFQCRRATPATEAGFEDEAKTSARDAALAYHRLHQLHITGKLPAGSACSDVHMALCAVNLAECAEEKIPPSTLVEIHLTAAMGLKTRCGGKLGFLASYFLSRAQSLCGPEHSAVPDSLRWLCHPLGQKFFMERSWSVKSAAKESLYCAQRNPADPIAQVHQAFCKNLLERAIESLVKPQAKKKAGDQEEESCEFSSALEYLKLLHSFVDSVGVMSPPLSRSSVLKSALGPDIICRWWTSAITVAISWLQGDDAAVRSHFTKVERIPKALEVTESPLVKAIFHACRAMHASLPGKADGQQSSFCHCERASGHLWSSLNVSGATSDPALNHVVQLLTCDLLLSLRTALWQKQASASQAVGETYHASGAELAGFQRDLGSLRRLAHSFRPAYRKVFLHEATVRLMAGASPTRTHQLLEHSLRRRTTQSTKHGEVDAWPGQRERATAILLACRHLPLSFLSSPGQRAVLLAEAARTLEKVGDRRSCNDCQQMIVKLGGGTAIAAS
Summary of the method: (§1)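 Human HepG2 cells incubated with compound (25 and 50 µM), alone or together with 10 µM atorvastatin; mature SREBP-2 protein level assessed.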

[8] = biological target: T1, Sterol regulatory element-binding protein 2 (Homo sapiens); experiment: Inhibition of SREBP2 in human HepG2 cells assessed as downregulation of PCSK9 mRNA expression by RT-PCR analysis; format: cell-based
Plasma [9] = experiment: Metabolic stability in beagle dog plasma at 5 uM up to 2 hrs by LC-MS-MS analysis; format: ADME, cell-free, Canis lupus familiaris
Summary of the method: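 Plasma from each species diluted to 50% with 0.05 M PBS pH 7.4 and prewarmed to 37 °C; compound added at 5 µM final (from DMSO stock diluted in MeOH); triplicate incubations at 37 °C, sampled at 0, 30, 60, 120 min, quenched with acetonitrile containing internal standard, centrifuged, analysed by LC/MS/MS.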

[10] = biological target: T2, Fatty-acid amide hydrolase 1 (Homo sapiens, UniProt O00519); experiment: Drug metabolism assessed as human recombinant N-terminal FLAG/C-terminal His-tagged FAAH1 (32 to 579 residues)-mediated compound hydrolysis by measuring release of EPA at 25 uM after 2 hrs by LC/MS-MS analysis in presence of PF-3845; format: ADME
T2 sequence (O00519 whole entry): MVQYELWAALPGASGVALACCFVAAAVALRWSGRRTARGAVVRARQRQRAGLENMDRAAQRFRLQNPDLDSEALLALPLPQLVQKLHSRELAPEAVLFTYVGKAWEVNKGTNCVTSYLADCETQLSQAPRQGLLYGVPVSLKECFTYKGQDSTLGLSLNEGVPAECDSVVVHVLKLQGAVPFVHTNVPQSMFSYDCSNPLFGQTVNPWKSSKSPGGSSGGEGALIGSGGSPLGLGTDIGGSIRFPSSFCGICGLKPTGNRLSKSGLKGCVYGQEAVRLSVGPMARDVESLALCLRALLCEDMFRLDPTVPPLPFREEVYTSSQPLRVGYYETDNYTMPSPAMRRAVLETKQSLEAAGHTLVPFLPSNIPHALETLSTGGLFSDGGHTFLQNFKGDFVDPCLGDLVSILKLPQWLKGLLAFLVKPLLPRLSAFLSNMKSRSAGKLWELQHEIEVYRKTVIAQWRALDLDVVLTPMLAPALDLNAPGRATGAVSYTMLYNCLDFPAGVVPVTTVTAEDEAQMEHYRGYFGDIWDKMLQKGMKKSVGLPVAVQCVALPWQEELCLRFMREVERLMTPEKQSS

[11] = biological target: T1, Sterol regulatory element-binding protein 2 (Homo sapiens); experiment: Inhibition of SREBP2 maturation in human HepG2 cells at 25 to 50 uM after overnight incubation by immunoblot analysis; format: cell-based; summary of the method: as §1

| Drug metabolism [1] | Drug metabolism (Brain) | Drug uptake (Plasma [2]) | SMILES | AUC(0-t) at 6 h [3] | Drug metabolism (Plasma [4]) | Drug metabolism (Liver [5]) | Drug metabolism (Liver [6]) | inhibition [7] | inhibition [8] | Stability (Plasma [9]) | Drug metabolism [10] | inhibition [11] |
| --- | --- | --- | --- | --- | --- | --- | --- | --- | --- | --- | --- | --- |
| metabolite_notdetected | 53.32 ng/g | Not Active | CC/C=C\C/C=C\C/C=C\C/C=C\C/C=C\C/C=C\CCC(=O)NCCNC(=O)c1ccccc1O [EDASALONEXENT] |  |  |  |  |  |  |  |  |  |
|  |  |  | CC/C=C\C/C=C\C/C=C\C/C=C\C/C=C\CCCC(=O)NCCNC(=O)c1cccnc1 | 172 ng·h/mL | 3220 ng/mL | 1356 ng/g | 10910 ng/g | Active | Dose-dependent effect | Stable | metabolite_notdetected | Dose-dependent effect |
